Only some compounds are listed: those with a hit (about 3.8% of all), similar ones and a draw of the others.
KCNQ1 block – blocks the human KCNQ1 potassium channel; CHO-K1 KCNQ1, FluxOR thallium flux fluorescence; hits give high values; 310,000 tested, 1.3% active; P51787; AID 2642; B-score at 10 µM;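 active = compounds whose thallium flux B-score, printed positive for inhibition, exceeds three library SD while starting fluorescence stays within three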;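 also: channel opened by potassium depolarization with thallium stimulus after 20 min compound exposure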
hERG protect – shields human hERG channel from block by proarrhythmic agents | Q12809 | CHO-hERG, FluxOR thallium flux, dofetilide IC70 present | activation (rescue from dofetilide block), less the hit threshold, % at 10 µM | 310,000 tested, 0.51% active | AID 1511;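 active = activation above the mean of controls blocked by dofetilide plus 5 SD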;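 also: thallium influx through hERG after potassium depolarization seen as dye fluorescence rise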
KCNK9 inh – inhibitors of human KCNK9 two-pore domain potassium channel; HEK293 KCNK9, FluxOR thallium flux fluorescence; hits give low values; B-score at 10 µM; 310,000 tested, 1.2% active; AID 488922;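 active = ratio B-score over 3 SD below the library mean, with starting fluorescence within 5 SD of its mean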;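 also: negative B-score means less thallium flux so channel inhibition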
Kir21 inh – inhibitors of mouse Kir2.1 inward-rectifier potassium channel | P35561 | HEK293-Kir2.1, FluxOR thallium flux fluorescence; hits give low values | B-score at 10 µM | 310,000 tested, 0.85% active;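 active = fluorescence ratio B-score at or below minus 3 SD of library scores, with starting-brightness B-score within 2 SD, cut at about -4.2 in these data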;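 also: channel flux triggered by added potassium and thallium sulfate stimulus; B-score of peak minus minimum fluorescence over baseline after thallium stimulus; more negative B-score means stronger Kir2.1 block with less thallium influx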
KCNK3 block – human KCNK3 channel inhibition, primary screen | B-score at 10 µM | CHO-KCNK3 thallium flux, FluxOR fluorescence; hits give low values | AID 602410 | 340,000 tested, 0.84% active;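 active = B-score under library mean minus 4 SD, starting fluorescence ratio at most library mean plus 5 SD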;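 also: more negative B-score means stronger inhibition of thallium flux through KCNK3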
KCNQ1 act – potentiators or activators of human KCNQ1 potassium channel | B-score at 10 µM | CHO-K1 KCNQ1, thallium flux FluxOR fluorescence; hits give high values | 310,000 tested, 0.35% active;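 active = fluorescence ratio B-score, a plate-corrected score, at least three library SD, with initial intensity B-score within 5 SD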
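System: Stable KCNQ1 CHO-K1 line | Incubation: 90 min dye loading and 20 min compound exposure, both at room temperature | Measure: Ratio B score | Medium: Assay buffer for compound exposure, DMSO matched across wells | Compound dosing: Single-concentration screen | Probe or stimulus: K+/Tl+ depolarizing stimulus | Measured by: Kinetic FluxOR fluorescence, 10 s baseline plus 110 s post-stimulus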
KCNK3 inh conf – confirmation of human KCNK3 two-pore domain potassium channel inhibitors. shares compounds with KCNK3 block. CHO-KCNK3 thallium flux, FluxOR fluorescence; 0% buffer, 100% carvedilol maximal block. ratio percent of control, % at 10 µM. 2,400 tested, 99% active;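 active = ratio percent of control, averaged over triplicates, above buffer control mean plus 5 SD, cut at about 64% in these data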;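 also: ratio is the fluorescence rise from min to max over baseline after thallium stimulus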
KCNK3 noninduced – KCNK3 inhibitor counter-screen hit in non-induced cells. shares compounds with KCNK3 block. thallium flux ratio (lower = more inhibition) at 10 µM. AID 651747. non-induced KCNK3 parental cells, FluxOR thallium flux; hits give low values. 2,400 tested, 40% active;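 active = thallium flux ratio, averaged over three wells, more than 5 SD below the buffer control mean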;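 also: host cells are CHO cells without KCNK3 induction; ratio is peak minus trough fluorescence over baseline then normalized to buffer controls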
Starred values were filed as active, the others as inactive.

How did CC(=O)OC(COc1cccc(C)c1)Cn1cnc2ccccc21 (stereo not drawn) do in these assays?
KCNQ1 block: inactive; hERG protect: -11; KCNK9 inh: inactive; Kir21 inh: -1.5; KCNK3 block: -9.4*; KCNQ1 act: inactive; KCNK3 inh conf: 126*; KCNK3 noninduced: 0.16*

What do the screens show for `Clc1ccccc1-c1nc(-c2ccc(Br)o2)no1`?
KCNQ1 block: inactive; hERG protect: -2; KCNK9 inh: inactive; Kir21 inh: 0.48; KCNK3 block: -10*; KCNQ1 act: inactive; KCNK3 inh conf: 123*; KCNK3 noninduced: 0.15*

Results for CC(OC(=O)CC1Sc2ccccc2NC1=O)C(=O)N(C)Cc1ccccc1 (stereo not drawn) ?
KCNK3 block: inactive

Results for Cc1cc(C)c(S(=O)(=O)c2cccc(Cl)c2)c(Cl)n1 ?
KCNQ1 block: inactive; hERG protect: -9; KCNK9 inh: inactive; Kir21 inh: -0.36; KCNK3 block: inactive; KCNQ1 act: inactive

Results for CC1CCC(C(C)C)C(OC(=O)CSc2nnc(N)s2)C1 (stereo not drawn) ?
KCNQ1 block: inactive; hERG protect: -8; KCNK9 inh: inactive; Kir21 inh: -4.2*; KCNK3 block: -9.7*; KCNQ1 act: inactive; KCNK3 inh conf: 110*; KCNK3 noninduced: inactive

Results for C=CCn1c(-c2ccccc2)cc(SC)c(C#N)c1=O ?
KCNQ1 block: inactive; hERG protect: -2; KCNK9 inh: inactive; Kir21 inh: 1.8; KCNK3 block: -9.5*; KCNQ1 act: inactive; KCNK3 inh conf: 84*; KCNK3 noninduced: inactive

What do the screens show for `CC(=O)N1N=C2/C(=C/c3ccccc3)CCCC2C1c1ccccc1` (stereo not drawn)?
KCNQ1 block: inactive; hERG protect: -12; KCNK9 inh: inactive; Kir21 inh: -1.7; KCNK3 block: -9.6*; KCNQ1 act: inactive; KCNK3 inh conf: 103*; KCNK3 noninduced: inactive

What do the screens show for `O=C(Nc1ccccc1N1CCN(c2ccccc2)CC1)c1ccccc1F`?
KCNQ1 block: inactive; hERG protect: -2; KCNK9 inh: inactive; Kir21 inh: -0.02; KCNK3 block: -9.7*; KCNQ1 act: inactive; KCNK3 inh conf: 125*; KCNK3 noninduced: 0.11*

How did Cc1ccc(C(=O)Nc2cc([N+](=O)[O-])ccc2C)cc1 do in these assays?
KCNQ1 block: inactive; hERG protect: -9; KCNK9 inh: inactive; Kir21 inh: -1.2; KCNK3 block: inactive; KCNQ1 act: inactive

How did CC1CC(C)(C)CC2(C1)NC(=O)N(CC(=O)Nc1cc([N+](=O)[O-])ccc1F)C2=O (stereo not drawn) do in these assays?
KCNK3 block: inactive

What do the screens show for `Cc1cc(OCC(=O)N2CCc3ccccc3C2)c(C)cc1Br`?
KCNQ1 block: inactive; hERG protect: -4; KCNK9 inh: inactive; Kir21 inh: -0.76; KCNK3 block: -8.8*; KCNQ1 act: inactive; KCNK3 inh conf: 130*; KCNK3 noninduced: 0.14*

Results for Cc1ccc(NC(=O)c2cccc3c2-c2ccccc2C3=O)cc1C ?
KCNQ1 block: inactive; hERG protect: -11; KCNK9 inh: inactive; Kir21 inh: -1.7; KCNK3 block: -9.3*; KCNQ1 act: inactive; KCNK3 inh conf: 108*; KCNK3 noninduced: inactive

What do the screens show for `CCc1c(C)nc2[nH]ncn2c1=O`?
KCNK3 block: inactive

Results for COc1ccc(NC(=O)CSCC(=O)N(C)CC(=O)Nc2ccc(Cl)c(C(F)(F)F)c2)cc1 ?
KCNQ1 block: inactive; hERG protect: -14; KCNK9 inh: inactive; Kir21 inh: -1.2; KCNK3 block: inactive; KCNQ1 act: inactive
